# Reference: ChEMBL document CHEMBL1140016, “Arylpropanolamines: selective beta3 agonists arising from strategies to mitigate phase I metabolic transformations” (Bioorg Med Chem Lett, 2007)
# How the values were obtained:
# Homo sapiens [1] = species on record: Homo sapiens; test: Selectivity ratio of Ki for adrenergic beta2 receptor Ki for adrenergic beta-3 receptor
# [2] = biological target: T1, Beta-3 adrenergic receptor (Homo sapiens, UniProt P13945); test: Intrinsic activity at human cloned adrenergic beta3 receptor expressed in CHO cells assessed as cAMP accumulation relative to isoproterenol; type: functional, cell-based
# Target sequence in this assay (P13945 whole entry, looked up): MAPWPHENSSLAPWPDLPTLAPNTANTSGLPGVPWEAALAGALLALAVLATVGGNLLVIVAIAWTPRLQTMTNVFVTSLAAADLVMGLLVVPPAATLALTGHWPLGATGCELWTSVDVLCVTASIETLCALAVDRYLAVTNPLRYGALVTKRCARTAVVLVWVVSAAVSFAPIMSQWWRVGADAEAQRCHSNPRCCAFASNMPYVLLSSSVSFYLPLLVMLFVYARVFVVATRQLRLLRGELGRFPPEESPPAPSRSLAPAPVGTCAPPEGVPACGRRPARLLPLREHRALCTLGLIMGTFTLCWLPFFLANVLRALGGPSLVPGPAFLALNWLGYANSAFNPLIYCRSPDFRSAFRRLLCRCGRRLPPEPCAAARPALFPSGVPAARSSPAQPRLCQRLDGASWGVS
# Homo sapiens [3] = species on record: Homo sapiens; test: Selectivity ratio of Ki for human adrenergic beta-1 receptor to Ki for human adrenergic beta-3 receptor
# [4] = biological target: T1, Beta-3 adrenergic receptor; test: Displacement of [125I]iodocyanopindolol from cloned human adrenergic beta-3 receptor expressed in CHO cells; type: cell-based
# Target sequence in this assay (P13945 whole entry): as the sequence (P13945 whole entry, looked up) above
# African green monkey [5] = test: Ratio of effect on tachycardia to ED50 for lipolysis in African green monkey; type: functional, Chlorocebus sabaeus
# In short: (§1)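 Compounds were given iv to ketamine-sedated African green monkeys across a range of doses. Lipolysis ED50 (mg/kg) came from the rise in serum free fatty acids. Onset doses were the lowest doses giving a statistically significant rise in heart rate (β1) or fall in serum K+ (β2). Each margin is the onset dose divided by the lipolysis ED50.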
# African green monkey [6] = test: Effect on potassium levels in African green monkey serum at 0.1 mg/kg, iv; type: functional, Chlorocebus sabaeus; design: unit not given beside the values
# In short: (§2)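 Single iv dose given to ketamine-sedated African green monkeys, either 0.1 or 0.5 mg/kg as the line states. Three read-outs were recorded after dosing: change in serum free fatty acids (β3 lipolysis), change in serum K+ (a decrease is β2-mediated) and change in heart rate (β1/β2 tachycardia). Changes were tested for significance at P < 0.05.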
# African green monkey [7] = test: Effect on African green monkey assessed as change in free fatty acid level at 0.1 mg/kg, iv; type: functional, Chlorocebus sabaeus; in short: as §2
# African green monkey [8] = test: Ratio of serum potassium concentration to ED50 for lipolysis in African green monkey; type: functional, Chlorocebus sabaeus; in short: as §1
# African green monkey [9] = test: Effect on tachycardia in African green monkey assessed as change in heart rate at 0.1 mg/kg, iv; type: functional, Chlorocebus sabaeus; in short: as §2
# African green monkey [10] = test: Effect on lipolysis in iv dosed African green monkey; type: functional; conditions: Chlorocebus sabaeus; in short: as §1
# [11] = biological target: Beta-2 adrenergic receptor (Homo sapiens, UniProt P07550); test: Displacement of [125I]iodocyanopindolol from human cloned adrenergic beta-2 receptor expressed in CHO cells; type: cell-based
# Sequence of Beta-2 adrenergic receptor (P07550 whole entry): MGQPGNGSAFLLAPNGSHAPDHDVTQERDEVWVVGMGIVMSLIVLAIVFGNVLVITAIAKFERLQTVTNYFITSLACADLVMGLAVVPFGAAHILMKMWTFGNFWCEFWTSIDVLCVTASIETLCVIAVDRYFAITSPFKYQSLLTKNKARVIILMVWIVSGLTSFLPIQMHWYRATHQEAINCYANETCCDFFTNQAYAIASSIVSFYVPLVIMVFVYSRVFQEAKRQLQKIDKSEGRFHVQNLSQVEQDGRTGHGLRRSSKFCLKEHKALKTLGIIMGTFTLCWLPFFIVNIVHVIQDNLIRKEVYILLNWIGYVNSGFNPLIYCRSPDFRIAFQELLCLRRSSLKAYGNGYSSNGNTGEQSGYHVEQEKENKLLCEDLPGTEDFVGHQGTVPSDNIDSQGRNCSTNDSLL
# [12] = biological target: Beta-1 adrenergic receptor (Homo sapiens, UniProt P08588); test: Displacement of [125I]iodocyanopindolol from human cloned adrenergic beta-1 receptor expressed in CHO cells; type: cell-based
# Sequence of Beta-1 adrenergic receptor (P08588 whole entry): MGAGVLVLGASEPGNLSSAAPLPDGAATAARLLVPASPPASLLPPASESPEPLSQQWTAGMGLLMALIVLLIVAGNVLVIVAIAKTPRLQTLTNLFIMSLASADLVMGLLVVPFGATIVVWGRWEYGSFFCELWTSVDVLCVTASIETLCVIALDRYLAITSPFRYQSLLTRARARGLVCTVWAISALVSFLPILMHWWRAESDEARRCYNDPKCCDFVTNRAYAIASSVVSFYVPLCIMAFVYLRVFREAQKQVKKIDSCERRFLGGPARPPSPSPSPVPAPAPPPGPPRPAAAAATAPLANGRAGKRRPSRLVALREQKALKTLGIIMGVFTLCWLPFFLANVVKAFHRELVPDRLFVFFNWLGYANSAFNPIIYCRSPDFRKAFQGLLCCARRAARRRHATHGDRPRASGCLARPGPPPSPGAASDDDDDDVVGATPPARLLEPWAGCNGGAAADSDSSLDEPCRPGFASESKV
# [13] = biological target: Beta-1 adrenergic receptor (Cavia porcellus) (UniProt B0FL73); test: Intrinsic activity at adrenergic beta-1 receptor in spontaneously beating guinea pig atria assessed as acceleration in contraction relative to isoproterenol
# Sequence of Beta-1 adrenergic receptor (Cavia porcellus) (B0FL73 1-467): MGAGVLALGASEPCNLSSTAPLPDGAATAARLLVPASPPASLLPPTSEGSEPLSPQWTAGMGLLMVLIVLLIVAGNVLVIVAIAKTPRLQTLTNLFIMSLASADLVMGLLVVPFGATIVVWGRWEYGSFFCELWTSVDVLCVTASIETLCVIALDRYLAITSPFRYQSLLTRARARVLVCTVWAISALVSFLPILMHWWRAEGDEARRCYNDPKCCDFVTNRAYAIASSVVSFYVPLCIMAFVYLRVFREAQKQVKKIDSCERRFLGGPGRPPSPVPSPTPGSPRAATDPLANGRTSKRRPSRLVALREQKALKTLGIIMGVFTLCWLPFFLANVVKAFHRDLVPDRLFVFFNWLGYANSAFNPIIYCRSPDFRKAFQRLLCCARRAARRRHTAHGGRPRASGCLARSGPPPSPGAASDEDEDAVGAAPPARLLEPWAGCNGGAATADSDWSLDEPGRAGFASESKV
Ratio Ki (Homo sapiens [1]),Intrinsic activity [2],Ratio Ki (Homo sapiens [3]),Ki [4],Ki [11],Ki [12],Compound,other results
0.4,46%,3,360 nM,–,–,COc1ccc(CNC[C@H](O)COc2ccc(O)c(NS(C)(=O)=O)c2)cc1,–
–,107%,–,–,–,–,CS(=O)(=O)Nc1cc([C@@H](O)CN[C@H](Cc2ccccc2)c2ccc(OC(F)F)cc2)ccc1O,Ratio (African green monkey [5]): 3; Activity (African green monkey [6]): 0.08; Activity (African green monkey [7]): 1.05; Ratio (African green monkey [8]): >25; Activity (African green monkey [9]): 26; ED50 (African green monkey [10]): 0.03 mg/kg
43,84%,111,9 nM,390 nM,1000 nM,COc1ccc([C@H](CCc2ccccc2)NC[C@H](O)Cc2ccc(O)c(NS(C)(=O)=O)c2)cc1OC,Activity (African green monkey [6]): -0.25; Activity (African green monkey [7]): 0.95; Activity (African green monkey [9]): 29
27,60%,112,160 nM,–,–,COc1ccc([C@@H](Cc2ccccc2)NC[C@H](O)CCc2ccc(O)c(NS(C)(=O)=O)c2)cc1OC,–
15,67%,120,3 nM,–,–,COc1ccc([C@@H](Cc2ccccc2)NC[C@H](O)COc2ccc(O)c(NS(C)(=O)=O)c2)cc1OC,–
7,48%,66,5 nM,–,–,CS(=O)(=O)Nc1cc(OC[C@@H](O)CN[C@H](Cc2ccccc2)c2ccc(OC(F)F)cc2)ccc1O,–
7,40%,38,880 nM,–,–,CS(=O)(=O)Nc1cc(CC[C@@H](O)CN[C@H](Cc2ccccc2)c2ccc(OC(F)F)cc2)ccc1O,–
8,73%,39,7 nM,57 nM,270 nM,COc1ccc([C@H](CCc2ccccc2Cl)NC[C@H](O)Cc2ccc(O)c(NS(C)(=O)=O)c2)cc1OC,–
–,93%,–,17000 nM,–,–,CS(=O)(=O)Nc1cc([C@@H](O)CN)ccc1O,–
–,–,–,–,–,–,CCOP(=O)(OCC)c1ccc(NC(=O)[C@@](C)(NC[C@H](O)c2ccc(O)c(NS(C)(=O)=O)c2)c2ccc(OC)cc2)cc1,Ratio (African green monkey [5]): >25; Ratio (African green monkey [8]): >25; ED50 (African green monkey [10]): 0.1 mg/kg
–,86%,–,7 nM,–,–,COc1ccc(C(C)(C)NC[C@H](O)c2ccc(O)c(NS(C)(=O)=O)c2)cc1,–
–,65%,–,53 nM,510 nM,6000 nM,COc1ccc([C@@H](Cc2ccccc2)NC[C@@H](O)Cc2ccc(O)c(NS(C)(=O)=O)c2)cc1,–
0.2,75%,3,170 nM,–,–,COc1ccc(CC(Cc2ccc(OC)c(OC)c2)NC[C@@H](O)Cc2ccc(O)c(NS(C)(=O)=O)c2)cc1OC,–
0.04,47%,0.08,15000 nM,–,–,CS(=O)(=O)Nc1cc(OC[C@@H](O)CN)ccc1O,–
–,58%,–,–,–,–,COc1ccc([C@H](NC[C@H](O)c2ccc(O)c(NS(C)(=O)=O)c2F)C(=O)Nc2ccccc2)cc1,–
10,89%,88,12 nM,120 nM,1050 nM,COc1ccc([C@H](CCc2ccc(Cl)cc2)NC[C@H](O)Cc2ccc(O)c(NS(C)(=O)=O)c2)cc1OC,Activity (African green monkey [6]): -0.32; Activity (African green monkey [7]): 0.87; Activity (African green monkey [9]): 32
–,88%,–,200 nM,–,–,COc1ccc(C(C)(C)NC[C@H](O)c2ccc(O)c(NS(C)(=O)=O)c2F)cc1,–
–,0%,–,120000 nM,–,–,CS(=O)(=O)Nc1c(O)ccc([C@@H](O)CN)c1F,–
–,119%,–,–,–,–,COc1ccc([C@H](NC[C@H](O)c2ccc(O)c(NS(C)(=O)=O)c2)C(=O)Nc2ccccc2)cc1 (stereo in doubt; 1a),–

Ratio Ki (Homo sapiens [1]),Intrinsic activity [2],Ratio Ki (Homo sapiens [3]),Ki [4],Ki [11],Ki [12],Compound,other results
13,65%,58,7 nM,–,–,COc1ccc([C@@H](Cc2ccccc2Cl)NC[C@@H](O)Cc2ccc(O)c(NS(C)(=O)=O)c2)cc1OC,–
0.1,35%,0.6,7300 nM,–,–,COc1ccc(CCNCC(O)Cc2ccc(O)c(NS(C)(=O)=O)c2)cc1OC (stereo not drawn),–
–,44%,–,110 nM,350 nM,3600 nM,COc1cccc([C@@H](Cc2ccccc2)NC[C@@H](O)Cc2ccc(O)c(NS(C)(=O)=O)c2)c1,–
–,27%,–,1100 nM,2700 nM,> 10000 nM,COc1cccc([C@@H](Cc2ccccc2)NC[C@H](O)Cc2ccc(O)c(NS(C)(=O)=O)c2)c1,Intrinsic activity [13]: 0%
1,86%,8,59 nM,71 nM,490 nM,CS(=O)(=O)Nc1cc(C[C@@H](O)CN[C@@H](CCc2ccccc2)c2ccc(OC(F)F)c(OC(F)F)c2)ccc1O,–
–,–,–,–,–,–,CS(=O)(=O)Nc1cc([C@@H](O)CNC(c2ccc(OC(F)F)cc2)c2ccc(OC(F)F)cc2)ccc1O,Ratio (African green monkey [5]): 6; Ratio (African green monkey [8]): >60; ED50 (African green monkey [10]): 0.08 mg/kg
0.5,44%,1,390 nM,200 nM,570 nM,COc1cccc([C@H](CCc2ccccc2)NC[C@H](O)Cc2ccc(O)c(NS(C)(=O)=O)c2)c1,–
–,70%,–,8 nM,1070 nM,3200 nM,COc1ccc([C@@H](Cc2ccccc2)NC[C@@H](O)Cc2ccc(O)c(NS(C)(=O)=O)c2)cc1O,–
0.6,60%,3,340 nM,–,–,CS(=O)(=O)Nc1cc(C[C@H](O)CNC(c2ccc(OC(F)F)cc2)c2ccc(OC(F)F)cc2)ccc1O,–
6,68%,24,24 nM,–,–,COc1ccc([C@@H](Cc2ccc(Cl)cc2)NC[C@@H](O)Cc2ccc(O)c(NS(C)(=O)=O)c2)cc1OC,–
0.3,50%,2,1100 nM,–,–,COc1ccc(CNCC(O)Cc2ccc(O)c(NS(C)(=O)=O)c2)cc1 (stereo not drawn),–
1,42%,1,3700 nM,–,–,COc1ccc(CNC[C@H](O)CCc2ccc(O)c(NS(C)(=O)=O)c2)cc1,–
–,70%,–,133 nM,38 nM,1500 nM,CS(=O)(=O)Nc1cc(C[C@H](O)CN[C@H](Cc2ccccc2)c2ccc(Cl)c(Cl)c2)ccc1O,–
–,60%,–,19 nM,102 nM,690 nM,CS(=O)(=O)Nc1cc(C[C@H](O)CN[C@H](Cc2ccccc2)c2ccc(OC(F)F)c(OC(F)F)c2)ccc1O,Intrinsic activity [13]: 0%
–,77%,–,270 nM,–,–,CS(=O)(=O)Nc1c(O)ccc([C@@H](O)CN[C@H](Cc2ccccc2)c2ccc(OC(F)F)cc2)c1F,–
–,30%,–,460 nM,3100 nM,> 10000 nM,COc1ccc([C@@H](Cc2ccccc2)NC[C@H](O)Cc2ccc(O)c(NS(C)(=O)=O)c2)cc1,Intrinsic activity [13]: 0%
13,68%,52,6 nM,–,–,COc1ccc([C@@H](Cc2cccc(Cl)c2)NC[C@@H](O)Cc2ccc(O)c(NS(C)(=O)=O)c2)cc1OC,Activity (African green monkey [6]): -0.55; Activity (African green monkey [7]): 0.92; Activity (African green monkey [9]): 6
9,93%,24,31 nM,280 nM,730 nM,COc1ccc([C@H](CCc2ccccc2)NC[C@H](O)Cc2ccc(O)c(NS(C)(=O)=O)c2)cc1,–

Compound,Ratio Ki (Homo sapiens [1]),Intrinsic activity [2],Ratio Ki (Homo sapiens [3]),Ki [4],Ki [11],Ki [12],other results
COc1ccc([C@H](CCc2cccc(Cl)c2)NC[C@H](O)Cc2ccc(O)c(NS(C)(=O)=O)c2)cc1OC,1,57%,14,29 nM,26 nM,420 nM,–
COc1ccc([C@H](Cc2ccccc2)NC[C@@H](O)Cc2ccc(O)c(NS(C)(=O)=O)c2)cc1OC,–,62%,–,9 nM,24 nM,560 nM,Intrinsic activity [13]: 75%
COc1ccc([C@H](Cc2ccccc2)NC[C@H](O)Cc2ccc(O)c(NS(C)(=O)=O)c2)cc1OC,–,70%,–,150 nM,820 nM,47000 nM,Intrinsic activity [13]: 48%
COc1ccc([C@@H](Cc2ccccc2)NC[C@H](O)Cc2ccc(O)c(NS(C)(=O)=O)c2)cc1OC,–,43%,–,25 nM,1500 nM,> 10000 nM,Intrinsic activity [13]: 0%
